Test results as given in ChEMBL document CHEMBL1932924, “Design, synthesis, and biological evaluation of 4-phenylpyrrole derivatives as novel androgen receptor antagonists” (Bioorg Med Chem, 2012).
≈ marks a conversion by molar mass, not a printed value.

Key:
Androgen receptor [1] = molecular target: T1, Androgen receptor (Homo sapiens, UniProt P10275); assay: Displacement of [17-alpha-methyl-3H]-mibolerone from human androgen receptor expressed in HEK293 derived FreeStyle293F cells after 3 hrs; assay type: cell-based
T1 sequence (P10275 whole entry): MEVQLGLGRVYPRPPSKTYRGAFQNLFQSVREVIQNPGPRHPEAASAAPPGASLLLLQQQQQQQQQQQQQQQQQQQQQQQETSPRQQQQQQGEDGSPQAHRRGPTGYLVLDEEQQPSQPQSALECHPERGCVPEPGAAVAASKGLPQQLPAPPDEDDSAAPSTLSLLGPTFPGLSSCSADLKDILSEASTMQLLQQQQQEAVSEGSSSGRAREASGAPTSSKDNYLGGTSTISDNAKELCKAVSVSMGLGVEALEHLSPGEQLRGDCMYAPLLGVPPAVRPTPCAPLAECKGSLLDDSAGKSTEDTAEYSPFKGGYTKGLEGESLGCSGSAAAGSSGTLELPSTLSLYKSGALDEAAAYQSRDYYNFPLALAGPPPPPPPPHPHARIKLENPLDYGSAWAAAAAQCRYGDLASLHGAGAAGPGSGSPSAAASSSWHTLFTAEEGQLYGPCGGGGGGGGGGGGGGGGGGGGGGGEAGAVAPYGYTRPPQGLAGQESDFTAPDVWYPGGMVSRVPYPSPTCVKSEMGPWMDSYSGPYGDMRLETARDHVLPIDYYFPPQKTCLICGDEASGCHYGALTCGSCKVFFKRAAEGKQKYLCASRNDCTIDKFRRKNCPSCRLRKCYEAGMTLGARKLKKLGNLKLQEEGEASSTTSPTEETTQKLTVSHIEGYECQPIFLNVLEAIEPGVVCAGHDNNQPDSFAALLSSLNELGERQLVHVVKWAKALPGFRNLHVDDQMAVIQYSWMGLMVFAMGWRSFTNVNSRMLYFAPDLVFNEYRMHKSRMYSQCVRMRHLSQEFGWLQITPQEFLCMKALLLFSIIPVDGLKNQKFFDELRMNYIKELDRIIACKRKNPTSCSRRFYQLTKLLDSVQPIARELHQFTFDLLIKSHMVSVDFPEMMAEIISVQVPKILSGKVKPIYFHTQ

Androgen receptor [2] = molecular target: T2, Androgen receptor (Homo sapiens, UniProt P10275, T878A); assay: Displacement of [17-alpha-methyl-3H]-mibolerone from human androgen receptor T877A mutant expressed in HEK293 derived FreeStyle293F cells after 3 hrs; assay type: cell-based
Androgen receptor [3] = molecular target: T1, Androgen receptor; assay: Antagonist activity at human androgen receptor expressed in COS7 cells assessed as inhibition of DHT-induced luciferase activity after 24 hrs by reporter gene assay; assay type: functional, cell-based, COS-7
Androgen receptor [4] = molecular target: T2, Androgen receptor; assay: Antagonist activity at human androgen receptor T877A mutant expressed in COS7 cells assessed as inhibition of DHT-induced luciferase activity after 24 hrs by reporter gene assay; assay type: functional, cell-based, COS-7
Androgen receptor [5] = molecular target: T3, Androgen receptor (Homo sapiens, UniProt P10275, W742C); assay: Antagonist activity at human androgen receptor W741C mutant expressed in COS7 cells assessed as inhibition of DHT-induced luciferase activity after 24 hrs by reporter gene assay; assay type: functional, cell-based, COS-7
Androgen receptor [6] = molecular target: T1, Androgen receptor; assay: Agonist activity at human androgen receptor expressed in COS7 cells assessed as luciferase activity after 24 hrs by reporter gene assay; assay type: functional, cell-based, COS-7
Androgen receptor [7] = molecular target: T2, Androgen receptor; assay: Agonist activity at human androgen receptor T877A mutant expressed in COS7 cells assessed as luciferase activity after 24 hrs by reporter gene assay; assay type: functional, cell-based, COS-7
Androgen receptor [8] = molecular target: T3, Androgen receptor; assay: Agonist activity at human androgen receptor W741C mutant expressed in COS7 cells assessed as luciferase activity after 24 hrs by reporter gene assay; assay type: functional, cell-based, COS-7
[9] = Solubility in aqueous buffer solution at pH 6.8; assay type: physicochemical
Summary of the method: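 DMSO stock added to aqueous buffer at pH 6.8 and incubated. Precipitate removed by filtration; filtrate concentration measured by HPLC.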

[10] = AUC in mouse at 5 mg/kg, po; assay type: ADME, organism-based; design: dose 5 mg/kg, route oral; conditions: plasma
Summary of the method: (§1)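 Mice given a single oral 5 mg/kg dose; n = 3. AUC, bioavailability (F) and mean residence time derived from plasma exposure.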

[11] = Oral bioavailability in mouse at 5 mg/kg; assay type: ADME, organism-based; conditions: in vivo; summary of the method: as §1
[12] = Mean residence time in mouse at 5 mg/kg, po; assay type: ADME, organism-based; design: dose 5 mg/kg, route oral; conditions: in vivo; summary of the method: as §1
Mus musculus [13] = assay: Antiandrogenic activity in ICR mouse assessed as ventral prostate weight at 2.5 mg/kg, po bid administered for 7 days (reference value: 14.6 +/- […]); assay type: functional, Prostate gland
Summary of the method: (§2)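 8-week-old male ICR mice, intact, dosed orally for seven days; n = 8 per group. Ventral prostate weighed the day after the last dose. Reduction = decrease in test group ÷ decrease in castrated group × 100. Controls are vehicle-treated mice. Significance by Williams test or unpaired Student's test versus control.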

Mus musculus [14] = assay: Antiandrogenic activity in ICR mouse assessed as ventral prostate weight at 7.5 mg/kg, po bid administered for 7 days (reference value: 14.6 +/- […]); assay type: functional, Prostate gland; summary of the method: as §2
Mus musculus [15] = assay: Antiandrogenic activity in ICR mouse assessed as ventral prostate weight at 25 mg/kg, po bid administered for 7 days (reference value: 14.6 +/- […]); assay type: functional, Prostate gland; summary of the method: as §2
Mus musculus [16] = assay: Antiandrogenic activity in ICR mouse assessed as reduction of ventral prostate weight at 2.5 mg/kg, po bid administered for 7 days relative to control; assay type: functional, Prostate gland; design: scale not given: the % may be the effect or the level left; summary of the method: as §2
Mus musculus [17] = assay: Antiandrogenic activity in ICR mouse assessed as reduction of ventral prostate weight at 7.5 mg/kg, po bid administered for 7 days relative to control; assay type: functional, Prostate gland; design: scale not given: the % may be the effect or the level left; summary of the method: as §2
Mus musculus [18] = assay: Antiandrogenic activity in ICR mouse assessed as reduction of ventral prostate weight at 25 mg/kg, po bid administered for 7 days relative to control; assay type: functional, Prostate gland; design: scale not given: the % may be the effect or the level left; summary of the method: as §2
[19] = Antitumor activity against human JDCaP cells expressing wild type AR xenografted in testosterone propionate-challenged castrated BALB/c nude mouse assessed as decrease in tumor volume at 3.125 mg/kg, po bid administered for 29 days measured on day 28 (reference value: 681.8 +/- 75 mm3); assay type: functional
Summary of the method: (§3)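 Nude mice carrying JDCaP tumours, n = 7 per group, castrated and given s.c. testosterone propionate 0.2 mg/kg once daily for 29 days. Oral twice-daily dosing in 0.5% methylcellulose over the same period; controls get vehicle plus TP. Tumour volume measured weekly. T/C = increase in tumour volume versus control × 100.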

[20] = Antitumor activity against human JDCaP cells expressing wild type AR xenografted in testosterone propionate-challenged castrated BALB/c nude mouse assessed as decrease in tumor volume at 6.25 mg/kg, po bid administered for 29 days measured on day 28 (reference value: 681.8 +/- 75 mm3); assay type: functional; summary of the method: as §3
[21] = Antitumor activity against human JDCaP cells expressing wild type AR xenografted in testosterone propionate-challenged castrated BALB/c nude mouse assessed as decrease in tumor volume at 3.125 mg/kg, po bid administered for 29 days measured on day 28 relative to control; assay type: functional; summary of the method: as §3
[22] = Antitumor activity against human JDCaP cells expressing wild type AR xenografted in testosterone propionate-challenged castrated BALB/c nude mouse assessed as decrease in tumor volume at 6.25 mg/kg, po bid administered for 29 days measured on day 28 relative to control; assay type: functional; summary of the method: as §3
[23] = (§4) Antitumor activity against human LNCaP-FGC cells expressing androgen receptor W741C/[…] mutant xenografted in castrated BALB/c nude mouse assessed as effect on tumor volume at 25 mg/kg, po bid administered for 29 days measured on day 28 (reference value: 402 +/- 47.7 mm3); assay type: functional, LNCaP-Clone-FGC
[24] = Antitumor activity against human LNCaP-FGC cells expressing androgen receptor W741C/[…] mutant xenografted in castrated BALB/c nude mouse assessed as effect on tumor volume at 25 mg/kg, po bid administered for 29 days measured on day 28 relative to control; assay type: functional, LNCaP-Clone-FGC
[25] = as §4, with “decrease in prostate specific antigen level in plasma” for “effect on tumor volume”, “35.8” for “402”, “10.7 ng/mL)” for “47.7 mm3)”; assay type: functional, LNCaP-Clone-FGC
Mus musculus [26] = assay: Toxicity in BALB/c mouse assessed as body weight at 25 mg/kg, po bid administered for 29 days measured on day 28 (reference value: 17.6 +/- 0.4g); assay type: organism-based; design: dose 25 mg/kg, route oral; conditions: in vivo, 696 h
Mus musculus [27] = assay: Antiandrogenic activity in ICR mouse assessed as reduction of ventral prostate weight at 100 mg/kg, po qd administered for 7 days relative to control; assay type: functional, Prostate gland; design: scale not given: the % may be the effect or the level left
Summary of the method: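 Male ICR mice, 8 weeks old, n=8, dosed orally for seven days with vehicle and castrated groups. Prostate weighed the day after the last dose. % reduction = treated-group weight decrease ÷ castrated-group decrease × 100.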

[28] = Antitumor activity against human JDCaP cells expressing wild type AR xenografted in testosterone propionate-challenged castrated BALB/c nude mouse assessed as decrease in tumor volume at 20 mg/kg, po bid administered for 29 days measured on day 28 (reference value: 1736.6 +/- 486.2 mm3); assay type: functional
Summary of the method: (§5)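 JDCaP tumours in nude mice (n=7) castrated the day after grouping. Testosterone propionate 0.2 mg/kg sc once daily for 29 days. Oral drug or 0.5% methylcellulose vehicle for the same period. Tumour volume measured weekly. T/C = volume increase vs testosterone-treated vehicle control × 100.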

[29] = Antitumor activity against human JDCaP cells expressing wild type AR xenografted in testosterone propionate-challenged castrated BALB/c nude mouse assessed as decrease in tumor volume at 20 mg/kg, po qd administered for 29 days measured on day 28 relative to control; assay type: functional; summary of the method: as §5
[30] = (§6) Antitumor activity against human LNCaP-FGC cells expressing androgen receptor W741C/[…] mutant xenografted in castrated BALB/c nude mouse assessed as effect on tumor volume at 20 mg/kg, po qd administered for 29 days measured on day 28 (reference value: 402 +/- 47.7 mm3); assay type: functional, LNCaP-Clone-FGC
[31] = Antitumor activity against human LNCaP-FGC cells expressing androgen receptor W741C/[…] mutant xenografted in castrated BALB/c nude mouse assessed as effect on tumor volume at 20 mg/kg, po qd administered for 29 days measured on day 28 relative to control; assay type: functional, LNCaP-Clone-FGC
Summary of the method: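 LNCaP-cxD2 flank xenografts in BALB/c nude mice, grouped at ~200 mm3 (n=7) and castrated next day. Oral dosing for 29 days, vehicle 0.5% methylcellulose. Weekly caliper volumes. T/C = tumour volume increase vs castration (vehicle) group × 100.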

[32] = as §6, with “decrease in prostate specific antigen level in plasma” for “effect on tumor volume”, “35.8” for “402”, “10.7 ng/mL)” for “47.7 mm3)”; assay type: functional, LNCaP-Clone-FGC
Summary of the method: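 LNCaP-cxD2 flank xenografts in castrated BALB/c nude mice (n=7), grouped at ~200 mm3. Oral dosing for 29 days from castration, vehicle 0.5% methylcellulose. Blood taken at study end for plasma PSA.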

Mus musculus [33] = assay: Toxicity in BALB/c mouse assessed as body weight at 20 mg/kg, po qd administered for 29 days measured on day 28 (reference value: 17.6 +/- 0.4g); assay type: organism-based; design: dose 20 mg/kg, route oral; conditions: in vivo, 696 h

T2 sequence (P10275 whole entry T878A): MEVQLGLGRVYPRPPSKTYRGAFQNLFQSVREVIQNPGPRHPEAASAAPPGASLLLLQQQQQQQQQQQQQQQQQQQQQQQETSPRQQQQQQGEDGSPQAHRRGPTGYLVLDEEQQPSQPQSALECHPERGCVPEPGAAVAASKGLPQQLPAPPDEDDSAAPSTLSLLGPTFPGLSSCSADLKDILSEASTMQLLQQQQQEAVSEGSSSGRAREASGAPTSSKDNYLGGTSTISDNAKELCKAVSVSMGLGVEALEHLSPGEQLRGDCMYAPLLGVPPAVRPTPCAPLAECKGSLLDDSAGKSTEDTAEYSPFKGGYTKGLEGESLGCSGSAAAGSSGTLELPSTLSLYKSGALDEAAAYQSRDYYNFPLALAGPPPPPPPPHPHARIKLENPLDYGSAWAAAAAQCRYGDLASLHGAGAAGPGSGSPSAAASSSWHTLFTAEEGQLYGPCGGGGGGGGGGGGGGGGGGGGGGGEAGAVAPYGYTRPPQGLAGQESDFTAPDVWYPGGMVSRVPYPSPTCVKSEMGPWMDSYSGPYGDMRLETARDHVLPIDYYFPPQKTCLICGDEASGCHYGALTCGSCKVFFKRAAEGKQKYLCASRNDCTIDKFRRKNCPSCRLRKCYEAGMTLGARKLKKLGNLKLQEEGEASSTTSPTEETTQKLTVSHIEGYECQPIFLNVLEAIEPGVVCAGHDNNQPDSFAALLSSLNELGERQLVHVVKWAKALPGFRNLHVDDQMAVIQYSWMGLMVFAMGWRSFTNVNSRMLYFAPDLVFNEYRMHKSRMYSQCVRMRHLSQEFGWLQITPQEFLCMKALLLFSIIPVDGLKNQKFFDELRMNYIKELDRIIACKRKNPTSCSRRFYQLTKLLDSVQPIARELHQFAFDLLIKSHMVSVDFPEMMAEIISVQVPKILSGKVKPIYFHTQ
T3 sequence (P10275 whole entry W742C): as the sequence (P10275 whole entry T878A) above, with W742C, A878T counted along it

Work on Cc1c(C#N)c(-c2ccc(C#N)cc2)c(C)n1Cc1cnc(Cl)c(CO)c1 yielded an IC50 (Androgen receptor [1]) of 37 nM, an IC50 (Androgen receptor [2]) of 100 nM and an IC50 (Androgen receptor [3]) of 25 nM. The IC50 (Androgen receptor [4]) was 110 nM, the IC50 (Androgen receptor [5]) was 280 nM and the EC50 (Androgen receptor [6]) was > 10000 nM. The EC50 (Androgen receptor [7]) was > 10000 nM, the EC50 (Androgen receptor [8]) was > 10000 nM and the solubility [9] was 15 µg/mL (≈ 39.8 µM). It also gave an AUC [10] of 19200 ng·h/mL, a bioavailability [11] of 104% and an MRT [12] of 4.85 h. For the same molecule, the Activity (Mus musculus [13]) was 13.4 mg, the Activity (Mus musculus [14]) was 12.2 mg and the Activity (Mus musculus [15]) was 8.9 mg. It also gave an Activity (Mus musculus [16]) of 16%, an Activity (Mus musculus [17]) of 31% and an Activity (Mus musculus [18]) of 74%. It also gave an Activity [19] of 88.4 mm3, an Activity [20] of 94.8 mm3 and a T/C [21] of -44.7%. The T/C [22] was -44.8%, the Activity [23] was 269.3 mm3 and the T/C [24] was 15.8%. It also gave an Activity [25] of 1 ng/mL and an Activity (Mus musculus [26]) of 22.9 g.

CC(O)(CS(=O)(=O)c1ccc(F)cc1)C(=O)Nc1ccc(C#N)c(C(F)(F)F)c1 (stereo not drawn) [BICALUTAMIDE] showed an Activity (Mus musculus [27]) of 40%, an Activity [28] of 212.2 mm3 and a T/C [29] of -70.2%. The Activity [30] was 461.5 mm3, the T/C [31] was 137.9% and the Activity [32] was 38.5 ng/mL. For the same molecule, the Activity (Mus musculus [33]) was 17.9 g.
